≈ marks a conversion by molar mass, not a printed value.
Tests used:
Assay type in all cases: functional
Staphylococcus aureus = assay: Antimicrobial activity against methicillin-resistant Staphylococcus aureus SG 511 by broth dilution method
Method in brief: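 MIC was determined by broth dilution following NCCLS guidelines, using S. aureus SG 511 (MRSA).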

[1] = system: Mycolicibacterium fortuitum; assay: Antimicrobial activity against Mycobacterium fortuitum IMET 10667 by broth dilution method
Method in brief: (§1)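 MIC was determined by broth dilution following the NCCLS standard method.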

Mycolicibacterium aurum = assay: Antimicrobial activity against Mycobacterium aurum SB 66 by broth dilution method; method in brief: as §1
Mycolicibacterium vaccae = assay: Antimicrobial activity against Mycobacterium vaccae IMET 10670 by broth dilution method; method in brief: as §1
[2] = system: Mycolicibacterium smegmatis; assay: Antimicrobial activity against Mycobacterium smegmatis SG 987 by broth dilution method; method in brief: as §1
[3] = system: Mycobacterium avium complex sp.; assay: Antimicrobial activity against Mycobacterium avium complex by BACTEC radiometric assay
[4] = system: Mycobacterium tuberculosis; assay: Antimicrobial activity against Mycobacterium tuberculosis by BACTEC radiometric assay

Row | Structure (SMILES) | MIC (Staphylococcus aureus) [µg/mL] | MIC [1] [µg/mL] | MIC (Mycolicibacterium aurum) [µg/mL] | MIC (Mycolicibacterium vaccae) [µg/mL] | MIC [2] [µg/mL] | MIC [3] [µg/mL] | MIC [4] [µg/mL]
1 | O=C(O)c1cccc2nc3ccccc3nc12 [PHENAZINE-1-CARBOXYLIC ACID] | 100 (≈ 446 µM) | 50 (≈ 223 µM) | 50 (≈ 223 µM) | 25 (≈ 111 µM) | 50 (≈ 223 µM) |  | 
2 | O=C(O)c1cccc2c1Nc1ccccc1N2C(=O)CO | 100 (≈ 352 µM) | 50 (≈ 176 µM) | 50 (≈ 176 µM) | 25 (≈ 87.9 µM) | 50 (≈ 176 µM) |  | 
3 | CC(C)(O)/C=C/c1cccc2nc3cccc(C(=O)O)c3nc12 | 100 (≈ 324 µM) | 25 (≈ 81.1 µM) | 25 (≈ 81.1 µM) | 25 (≈ 81.1 µM) | 50 (≈ 162 µM) |  | 
4 | C/C(=C\Cc1cccc2nc3cccc(C(=O)O)c3nc12)CO | 100 (≈ 324 µM) | 25 (≈ 81.1 µM) | 25 (≈ 81.1 µM) | 25 (≈ 81.1 µM) | 50 (≈ 162 µM) |  | 
5 | O=C(O)c1cn(C2CC2)c2cc(N3CCNCC3)c(F)cc2c1=O [CIPROFLOXACIN] | 12.5 (≈ 37.7 µM) | 0.1 (≈ 0.302 µM) | 0.1 (≈ 0.302 µM) | 0.1 (≈ 0.302 µM) | 0.78 (≈ 2.35 µM) |  | 
6 | CC(C)/N=c1\cc2n(-c3ccc(Cl)cc3)c3ccccc3nc-2cc1Nc1ccc(Cl)cc1 [CLOFAZIMINE] |  |  |  |  |  | 0.12 (≈ 0.253 µM) | 0.12 (≈ 0.253 µM)

Reference: ChEMBL document CHEMBL3232807, “Genomics-guided discovery of endophenazines from Kitasatospora sp. HKI 714” (2014)
